Source: ChEMBL document CHEMBL3352311, “Discovery of novel 3-benzylquinazolin-4(3H)-ones as potent vasodilative agents” (Bioorg Med Chem Lett, 2014)
Values belong to the molecule of their own block, whether it stands above or below them. The source made the active and inactive calls. The calls are words filed in the database; no cut-off is given here.

Columns and labels:
[1] = Vasodilative activity in isolated Sprague-Dawley rat mesenteric arterial ring assessed as reduction in KCl-induced contraction by wire myograph method relative to control; format: functional; settings: Mesenteric artery
In short: (§1)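 Isolated rat mesenteric arterial rings were precontracted with 60 mM KCl MOPS solution and then exposed to the compound. Relaxation was expressed as pEC50 and Emax (%), given as mean ± deviation. DMSO served as vehicle control and nitrendipine as reference.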

[2] = Vasodilative activity in isolated Sprague-Dawley rat mesenteric arterial ring assessed as reduction in KCl-induced contraction by wire myograph method; format: functional; settings: Mesenteric artery; in short: as §1
Rattus norvegicus [3] = experiment: Antihypertensive activity in spontaneously hypertensive rat assessed as reduction in diastolic blood pressure at 4 mg/kg, po measured after 1 hr; format: functional, Artery
In short: (§2)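 Oral dosing in spontaneously hypertensive rats, n = 8 per group. Vehicle was NMP/PEG400/H2O 1:7:2 at 5 ml/kg, and vehicle alone served as control. DBP and SBP (mmHg) were recorded before dosing (0 h) and 1 h after. The reported value is the reduction from the 0 h reading. Doses tested ranged from 0.5 to 8.0 mg/kg, with nitrendipine 2.0 mg/kg as positive drug.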

[4] = Vasodilative activity in isolated Sprague-Dawley rat mesenteric arterial ring assessed as reduction in phenylephrine-induced contraction at 1 to 10 uM pre-incubated for 30 mins before phenylephrine addition by wire myograph method; format: functional; settings: Mesenteric artery
In short: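 Rat mesenteric artery segments were pretreated with compound at 10^-5 M or 10^-6 M for 30 min. Contraction induced by phenylephrine was then recorded.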

Rattus norvegicus [5] = experiment: Antihypertensive activity in spontaneously hypertensive rat assessed as reduction in systolic blood pressure at 4 mg/kg, po measured after 1 hr; format: functional, Artery; in short: as §2
Rattus norvegicus [6] = experiment: Antihypertensive activity in spontaneously hypertensive rat assessed as reduction in systolic blood pressure at 2 mg/kg, po measured after 1 hr; format: functional, Artery; in short: as §2
Rattus norvegicus [7] = experiment: Antihypertensive activity in spontaneously hypertensive rat assessed as reduction in diastolic blood pressure at 2 mg/kg, po measured after 1 hr; format: functional, Artery; in short: as §2
Rattus norvegicus [8] = experiment: Antihypertensive activity in spontaneously hypertensive rat assessed as reduction in systolic blood pressure at 4 mg/kg, po measured after 2 hrs; format: functional, Artery
In short: (§3)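 Time course in spontaneously hypertensive rats given 4.0 mg/kg orally in NMP/PEG400/H2O 1:7:2 vehicle (5 ml/kg). A vehicle-only group was included. DBP and SBP were followed at successive times after dosing, and the reduction from the pre-dose blood pressure was reported.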

Rattus norvegicus [9] = experiment: Antihypertensive activity in orally dosed spontaneously hypertensive rat assessed as reduction in diastolic blood pressure; format: functional, organism-based; settings: Artery; in short: as §2
Rattus norvegicus [10] = experiment: Antihypertensive activity in spontaneously hypertensive rat assessed as reduction in diastolic blood pressure at 0.5 mg/kg, po measured after 1 hr; format: functional, Artery; in short: as §2
Rattus norvegicus [11] = experiment: Antihypertensive activity in spontaneously hypertensive rat assessed as reduction in diastolic blood pressure at 4 mg/kg, po measured after 0.5 hrs; format: functional, Artery; in short: as §3
Rattus norvegicus [12] = experiment: Antihypertensive activity in spontaneously hypertensive rat assessed as reduction in diastolic blood pressure at 4 mg/kg, po measured after 2 hrs; format: functional, Artery; in short: as §3
Rattus norvegicus [13] = experiment: Antihypertensive activity in spontaneously hypertensive rat assessed as reduction in systolic blood pressure at 4 mg/kg, po measured after 4 hrs; format: functional, Artery; in short: as §3
Rattus norvegicus [14] = experiment: Antihypertensive activity in orally dosed spontaneously hypertensive rat assessed as reduction in systolic blood pressure; format: functional, organism-based; settings: Artery; in short: as §2
Rattus norvegicus [15] = experiment: Antihypertensive activity in spontaneously hypertensive rat assessed as reduction in diastolic blood pressure at 4 mg/kg, po measured after 8 hrs; format: functional, Artery; in short: as §3
Rattus norvegicus [16] = experiment: Antihypertensive activity in spontaneously hypertensive rat assessed as reduction in systolic blood pressure at 4 mg/kg, po measured after 6 hrs; format: functional, Artery; in short: as §3
Rattus norvegicus [17] = experiment: Antihypertensive activity in spontaneously hypertensive rat assessed as reduction in diastolic blood pressure at 4 mg/kg, po measured after 4 hrs; format: functional, Artery; in short: as §3
Rattus norvegicus [18] = experiment: Antihypertensive activity in spontaneously hypertensive rat assessed as reduction in systolic blood pressure at 0.5 mg/kg, po measured after 1 hr; format: functional, Artery; in short: as §2
Rattus norvegicus [19] = experiment: Antihypertensive activity in spontaneously hypertensive rat assessed as reduction in systolic blood pressure at 8 mg/kg, po measured after 1 hr; format: functional, Artery; in short: as §2
Rattus norvegicus [20] = experiment: Antihypertensive activity in spontaneously hypertensive rat assessed as reduction in systolic blood pressure at 4 mg/kg, po measured after 0.5 hrs; format: functional, Artery; in short: as §3
Rattus norvegicus [21] = experiment: Antihypertensive activity in spontaneously hypertensive rat assessed as reduction in diastolic blood pressure at 4 mg/kg, po measured after 6 hrs; format: functional, Artery; in short: as §3
Rattus norvegicus [22] = experiment: Antihypertensive activity in spontaneously hypertensive rat assessed as reduction in systolic blood pressure at 1 mg/kg, po measured after 1 hr; format: functional, Artery; in short: as §2
Rattus norvegicus [23] = experiment: Antihypertensive activity in spontaneously hypertensive rat assessed as reduction in systolic blood pressure at 4 mg/kg, po measured after 8 hrs; format: functional, Artery; in short: as §3
Rattus norvegicus [24] = experiment: Antihypertensive activity in spontaneously hypertensive rat assessed as reduction in diastolic blood pressure at 1 mg/kg, po measured after 1 hr; format: functional, Artery; in short: as §2
Rattus norvegicus [25] = experiment: Antihypertensive activity in spontaneously hypertensive rat assessed as reduction in diastolic blood pressure at 8 mg/kg, po measured after 1 hr; format: functional, Artery; in short: as §2

Structure (SMILES): O=c1c2ccc(F)cc2ncn1Cc1ccc(F)cc1
- Emax [1]: 78.3%
- EC50 [2]: 100 µM

Structure (SMILES): COc1cc2ncn(Cc3ccccc3Cl)c(=O)c2cc1OC
- Emax [1]: 98.3%
- EC50 [2]: 39.8 µM

Structure (SMILES): COc1cc2ncn(Cc3ccc(OCc4ccc(F)cc4)cc3)c(=O)c2cc1OC
- Emax [1]: 50.3%
- EC50 [2]: 100 µM

Structure (SMILES): O=c1c2ccc(Cl)cc2ncn1Cc1ccc(F)cc1
- Emax [1]: 101%
- EC50 [2]: 63.1 µM

Structure (SMILES): COc1cc2ncn(Cc3ccc([N+](=O)[O-])cc3)c(=O)c2cc1OC
- Emax [1]: 86.2%
- EC50 [2]: 63.1 µM

Structure (SMILES): O=c1c2cc(Br)ccc2ncn1Cc1ccc(F)cc1
- Emax [1]: 96.4%
- EC50 [2]: 50.1 µM

Structure (SMILES): COc1cc2ncn(Cc3ccccc3)c(=O)c2cc1OC
- Emax [1]: 98.2%
- EC50 [2]: 39.8 µM

Structure (SMILES): COc1ccc(Cn2cnc3cc(Cl)ccc3c2=O)cc1
- Emax [1]: 97%
- EC50 [2]: 50.1 µM

Structure (SMILES): COc1ccc(Cn2cnc3cc(F)ccc3c2=O)cc1
- Emax [1]: 87.7%
- EC50 [2]: 79.4 µM

Structure (SMILES): COc1cc2ncn(Cc3ccc(C#N)cc3)c(=O)c2cc1OC
- Emax [1]: 85.6%
- EC50 [2]: 50.1 µM

Structure (SMILES): COc1ccc(-n2cnc3cc(OC)c(OC)cc3c2=O)cc1
- Emax [1]: 96.3%
- EC50 [2]: 63.1 µM

Structure (SMILES): COc1cc(Cn2cnc3cc(OC)c(OC)cc3c2=O)ccc1O
- Emax [1]: 87.6%
- EC50 [2]: 31.6 µM

Further molecules by falling EC50 [2], results first:

- EC50 [2]: 31.6 µM
Structure (SMILES): COc1cc2ncn(Cc3ccccc3C)c(=O)c2cc1OC
- Emax [1]: 97.3%

- EC50 [2]: 31.6 µM
Structure (SMILES): COc1cc2ncn(Cc3ccc(OC)c(OCc4ccccc4)c3)c(=O)c2cc1OC
- Emax [1]: 95%

- EC50 [2]: 25.1 µM
Structure (SMILES): COc1ccc(Cn2cnc3cc(OC)c(OC)cc3c2=O)cc1
- Emax [1]: 100%

- EC50 [2]: 25.1 µM
Structure (SMILES): COc1cc2ncn(Cc3ccc(F)cc3)c(=O)c2cc1OC
- Emax [1]: 97.8%

- EC50 [2]: 20 µM
Structure (SMILES): COc1ccc(Cn2cnc3cc4c(cc3c2=O)OCO4)cc1
- Emax [1]: 101%

- EC50 [2]: 20 µM
Structure (SMILES): COc1cc2ncn(Cc3ccc(OCc4ccncc4)c(OC)c3)c(=O)c2cc1OC
- Emax [1]: 93.5%

- EC50 [2]: 12.6 µM
Structure (SMILES): COc1cc2ncn(Cc3ccc(OCc4ccc(Cl)cc4Cl)c(OC)c3)c(=O)c2cc1OC
- Emax [1]: 97.8%

- EC50 [2]: 10 µM
Structure (SMILES): COc1cc2ncn(Cc3ccc(OCc4ccc(F)cc4)c(Cl)c3)c(=O)c2cc1OC
- Emax [1]: 98.9%

- EC50 [2]: 7.94 µM
Structure (SMILES): COc1cc2ncn(Cc3ccc4c(c3)OCO4)c(=O)c2cc1OC
- Emax [1]: 98.6%

- EC50 [2]: 7.94 µM
Structure (SMILES): COc1cc2ncn(Cc3ccc(OCc4ccc(F)cc4)c(F)c3)c(=O)c2cc1OC
- Emax [1]: 99.1%

- EC50 [2]: 3.16 µM
Structure (SMILES): COc1ccc(COc2ccc(Cn3cnc4cc(OC)c(OC)cc4c3=O)cc2OC)cc1OC
- Emax [1]: 99.7%

- EC50 [2]: 1 µM
Structure (SMILES): COc1cc2ncn(Cc3ccc(OCc4cccc(F)c4)c(OC)c3)c(=O)c2cc1OC
- Emax [1]: 99.6%

- EC50 [2]: 0.631 µM
Structure (SMILES): COc1cc2ncn(Cc3ccc(OCc4cccnc4)c(OC)c3)c(=O)c2cc1OC
- Emax [1]: 98.4%

- EC50 [2]: 0.501 µM
Structure (SMILES): COc1cc2ncn(Cc3cc(OC)c(OC)c(OC)c3)c(=O)c2cc1OC
- Emax [1]: 104%

- EC50 [2]: 0.398 µM
Structure (SMILES): COc1cc2ncn(Cc3ccc(OCc4ccccc4)c(OC)c3)c(=O)c2cc1OC
- Activity (Rattus norvegicus [3]): 19 mmHg
- Activity [4]: Active
- Emax [1]: 103%
- Activity (Rattus norvegicus [5]): 48 mmHg

- EC50 [2]: 0.251 µM
Structure (SMILES): COc1cc2ncn(Cc3ccc(OCc4ccc(F)cc4)c(OC)c3)c(=O)c2cc1OC
- Activity (Rattus norvegicus [8]): 42 mmHg
- Activity (Rattus norvegicus [9]): Dose-dependent effect
- Activity (Rattus norvegicus [3]): 34 mmHg
- Activity [4]: Active
- Activity (Rattus norvegicus [10]): 9 mmHg
- Activity (Rattus norvegicus [11]): 20 mmHg
- Activity (Rattus norvegicus [12]): 23 mmHg
- Activity (Rattus norvegicus [13]): 36 mmHg
- Activity (Rattus norvegicus [14]): Dose-dependent effect
- Activity (Rattus norvegicus [15]): 0 mmHg
- Emax [1]: 103%
- Activity (Rattus norvegicus [6]): 41 mmHg
- Activity (Rattus norvegicus [16]): 21 mmHg
- Activity (Rattus norvegicus [17]): 17 mmHg
- Activity (Rattus norvegicus [5]): 60 mmHg
- Activity (Rattus norvegicus [7]): 18 mmHg
- Activity (Rattus norvegicus [18]): 12 mmHg
- Activity (Rattus norvegicus [19]): 64 mmHg
- Activity (Rattus norvegicus [20]): 46 mmHg
- Activity (Rattus norvegicus [21]): 10 mmHg
- Activity (Rattus norvegicus [22]): 28 mmHg
- Activity (Rattus norvegicus [23]): 2 mmHg
- Activity (Rattus norvegicus [24]): 15 mmHg
- Activity (Rattus norvegicus [25]): 43 mmHg

- EC50 [2]: 0.00398 µM
Structure (SMILES): CCOC(=O)C1=C(C)NC(C)=C(C(=O)OC)C1c1cccc([N+](=O)[O-])c1 (stereo unspecified) [NITRENDIPINE]
- Emax [1]: 104%
- Activity (Rattus norvegicus [6]): 51 mmHg
- Activity (Rattus norvegicus [7]): 30 mmHg
